Assay results: ChEMBL document CHEMBL3425461, “Positron emission tomography to elucidate pharmacokinetic differences of regioisomeric retinoid x receptor agonists” (ACS Med Chem Lett, 2015); call rule not given here

Key:
[1] = AUC in mouse blood at 30 mg/kg, po; format: ADME, organism-based; parameters: dose 30 mg/kg, route oral
Outline: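 AUC at 30 mg/kg p.o. in mice taken from earlier work; skip.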

[2] = Retention time of the compound by HPLC method; format: physicochemical
Outline: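 Reversed-phase HPLC, 3 μm column, 0.7 mL/min, methanol/25 mM ammonium acetate pH 5.0 (80:20 v/v) mobile phase, UV detection at 260 nm.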

[3] = Drug level in ICR mouse plasma at 30 mg/kg, po administered as single dose measured after 1 hr; format: ADME, organism-based; parameters: dose 30 mg/kg, route oral
Outline: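 Single oral dose of 30 mg/kg given as 0.5% CMC suspension to mice; blood and brain concentrations of non-radioactive compound measured 1 h after dosing.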

[4] = Drug level in ICR mouse brain at 30 mg/kg, po administered as single dose measured after 1 hr
[5] = Ratio of drug level in brain to plasma of ICR mouse at 30 mg/kg, po administered as single dose measured after 1 hr
[6] = target: T1, Retinoic acid receptor RXR-alpha (Homo sapiens, UniProt P19793); test: Agonist activity at RXRalpha (unknown origin) expressed in COS1 cells incubated for 18 hrs by luciferase reporter gene assay; format: cell-based, COS-1
T1 sequence (P19793 whole entry): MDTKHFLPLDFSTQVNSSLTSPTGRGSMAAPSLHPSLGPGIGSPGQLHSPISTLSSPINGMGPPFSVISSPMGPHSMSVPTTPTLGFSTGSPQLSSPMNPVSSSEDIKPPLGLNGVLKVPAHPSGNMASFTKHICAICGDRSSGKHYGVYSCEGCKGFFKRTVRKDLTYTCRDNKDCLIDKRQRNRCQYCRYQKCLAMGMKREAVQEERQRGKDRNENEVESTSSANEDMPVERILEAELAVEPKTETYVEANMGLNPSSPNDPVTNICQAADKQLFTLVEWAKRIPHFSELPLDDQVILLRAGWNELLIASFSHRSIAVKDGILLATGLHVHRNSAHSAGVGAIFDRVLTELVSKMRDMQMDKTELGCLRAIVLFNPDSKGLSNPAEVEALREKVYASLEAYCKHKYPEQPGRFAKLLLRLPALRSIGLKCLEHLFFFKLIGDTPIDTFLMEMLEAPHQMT

[7] = test system: Heart; test: Ratio of AUC (0 to 30 mins) in ICR mouse heart at 8 to 11 MBq, po to AUC (0 to 30 mins) in ICR mouse heart at 8 to 11 MBq, iv; format: ADME, organism-based; settings: in vivo
Outline: (§1)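 Tracer in EtOH diluted with saline to 10 MBq, given i.v. or p.o.; 30 min PET scan; blood radioactivity as %ID/mL from heart %ID divided by heart volume; AUC over 0–30 min; bioavailability as dose-corrected oral AUC over i.v. AUC; n = 3–5, mean ± SEM.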

[8] = test system: Heart; test: Drug uptake in ICR mouse heart at 8 to 11 MBq, iv by PET/CT imaging method; format: ADME, organism-based; settings: in vivo
Outline: (§2)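 Tracer dissolved in EtOH, diluted with saline to 10 MBq, given i.v. or p.o.; 30 min PET/CT scan, images reconstructed at selected times; organ ROIs defined from PET/CT data; uptake expressed as %ID (organ Bq per whole-body Bq) from mean pixel radioactivity; n = 3–5, mean ± SEM; one-way ANOVA then t-test.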

[9] = test system: Liver; test: Drug uptake in ICR mouse liver at 8 to 11 MBq, iv by PET/CT imaging method; format: ADME, organism-based; settings: in vivo; outline: as §2
[10] = Drug uptake in ICR mouse gall bladder at 8 to 11 MBq, iv by PET/CT imaging method; format: ADME, organism-based; settings: in vivo; outline: as §2
[11] = test system: Duodenum; test: Drug uptake in ICR mouse duodenum at 8 to 11 MBq, iv by PET/CT imaging method; format: ADME, organism-based; settings: in vivo; outline: as §2
[12] = test system: Kidney; test: Drug uptake in ICR mouse kidney at 8 to 11 MBq, iv by PET/CT imaging method; format: ADME, organism-based; settings: in vivo
[13] = Drug uptake in ICR mouse urinary bladder at 8 to 11 MBq, iv by PET/CT imaging method; format: ADME, organism-based; settings: in vivo; outline: as §2
[14] = test system: Stomach; test: Drug uptake in ICR mouse stomach at 8 to 11 MBq, po by PET/CT imaging method; format: ADME, organism-based; settings: in vivo; outline: as §2
[15] = test system: Duodenum; test: Drug uptake in ICR mouse duodenum at 8 to 11 MBq, po by PET/CT imaging method; format: ADME, organism-based; settings: in vivo; outline: as §2
[16] = test system: Liver; test: Drug uptake in ICR mouse liver at 8 to 11 MBq, po by PET/CT imaging method; format: ADME, organism-based; settings: in vivo; outline: as §2
[17] = Drug uptake in ICR mouse gall bladder at 8 to 11 MBq, po by PET/CT imaging method; format: ADME, organism-based; settings: in vivo; outline: as §2
[18] = test system: Stomach; test: Drug uptake in ICR mouse stomach at 8 to 11 MBq, po after 30 mins by PET/CT imaging method; format: ADME, organism-based; settings: in vivo, 0.5 h; outline: as §2
[19] = test system: Kidney; test: Drug uptake in ICR mouse kidney at 8 to 11 MBq, po by PET/CT imaging method; format: ADME, organism-based; settings: in vivo
[20] = Drug uptake in ICR mouse urinary bladder at 8 to 11 MBq, po by PET/CT imaging method; format: ADME, organism-based; settings: in vivo; outline: as §2
[21] = test system: Heart; test: Drug uptake in ICR mouse heart at 8 to 11 MBq, iv during 0 to 30 mins by PET imaging method; format: ADME, organism-based; settings: in vivo; outline: as §1

CCN(c1ccc(C(C)C)c(OCC(C)C)c1)c1ccc(C(=O)O)cn1
AUC [1]: 1140 ng·h/mL
Retention_time [2]: 12.7 min
concentration at 1 h [3]: 1320 ng/mL
concentration at 1 h [4]: 978 ng/mL
Kp at 1 h [5]: 0.74

CCN(c1ccc(C(C)C)c(OCC(C)CF)c1)c1ccc(C(=O)O)cn1 (stereo unspecified)
EC50 [6]: 12 nM
Retention_time [2]: 7.63 min

CCN(c1ccc(OCC(C)C)c(C(C)C)c1)c1ccc(C(=O)O)cn1
EC50 [6]: 169 nM
AUC [1]: 18800 ng·h/mL
Retention_time [2]: 11.7 min
concentration at 1 h [3]: 6760 ng/mL
concentration at 1 h [4]: 2570 ng/mL
Kp at 1 h [5]: 0.38

CCN(c1ccc(OCC(C)CF)c(C(C)C)c1)c1ccc(C(=O)O)cn1 (stereo unspecified)
EC50 [6]: 450 nM
Retention_time [2]: 6.7 min

CCN(c1ccc(C(C)C)c(OCC(C)C[18F])c1)c1ccc(C(=O)O)cn1 (stereo unspecified)
Ratio [7]: 0.18
Drug uptake [8]: Active
Drug uptake [9]: Active
Drug uptake [10]: Active
Drug uptake [11]: Active
Drug uptake [12]: Not Active
Drug uptake [13]: Not Active
Drug uptake [14]: Active
Drug uptake [15]: Active
Drug uptake [16]: Active
Drug uptake [17]: Active
Drug uptake [18]: Active
Drug uptake [19]: Not Active
Drug uptake [20]: Not Active

CCN(c1ccc(OCC(C)C[18F])c(C(C)C)c1)c1ccc(C(=O)O)cn1 (stereo unspecified)
Ratio [7]: 0.43
Drug uptake [8]: Active
Drug uptake [9]: Active
Drug uptake [10]: Active
Drug uptake [11]: Active
Drug uptake [12]: Not Active
Drug uptake [13]: Not Active
Drug uptake [14]: Active
Drug uptake [15]: Active
Drug uptake [16]: Active
Drug uptake [17]: Active
Drug uptake [18]: Active
Drug uptake [19]: Not Active
Drug uptake [20]: Not Active

CCN(c1ccc(C(C)C)c(OCC(C)C)c1)c1ccc([11C](=O)O)cn1
Drug uptake [21]: Active

CCN(c1ccc(OCC(C)C)c(C(C)C)c1)c1ccc([11C](=O)O)cn1
Drug uptake [21]: Active

C=C(c1ccc(C(=O)O)cc1)c1cc2c(cc1C)C(C)(C)CCC2(C)C [BEXAROTENE]
concentration at 1 h [3]: 4150 ng/mL
